Screening data: PubChem, The Scripps Research Institute Molecular Screening Center
This is a sample that favours compounds with a hit; in the whole collection about 2.2% have one here.
ABHD4 inh: inhibits mouse alpha/beta hydrolase domain 4; Q8VD66; purified mABHD4, FP-Rh probe fluorescence polarization; inhibition, % at 8.92 µM; 370,000 tested, 0.54% active; AID 720543;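 active = inhibition exceeding the mean over every tested compound plus 3 SD, cut at about 30% in these data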;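 note: 0% = plate median of compound wells and 100% = S159A mutant with DMSO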
Target sequence (Q8VD66 whole entry, looked up, the tested form may be a part): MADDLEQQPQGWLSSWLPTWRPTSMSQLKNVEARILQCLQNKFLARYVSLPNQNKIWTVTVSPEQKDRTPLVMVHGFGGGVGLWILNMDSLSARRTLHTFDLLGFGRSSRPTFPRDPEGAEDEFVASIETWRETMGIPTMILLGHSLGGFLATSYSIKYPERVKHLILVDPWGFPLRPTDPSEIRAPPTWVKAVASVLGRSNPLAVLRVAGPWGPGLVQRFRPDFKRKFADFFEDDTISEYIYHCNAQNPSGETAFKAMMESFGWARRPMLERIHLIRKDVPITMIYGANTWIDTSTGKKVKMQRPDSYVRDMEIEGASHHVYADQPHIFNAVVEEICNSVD
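System: mouse ABHD4 enzyme, wild type / Medium: HEPES pH 7.0, NaCl, Pluronic buffer / Reagent: FP-Rh activity-based fluorescent probe / Control set: S159A mutant high control, sample median low control / Detection: fluorescence polarization with parallel and perpendicular emission, 525/598 nm / Schedule: 45 min + 60 min at 25 °C / Compound dosing: 8.92 µM, single dose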
TDP2 inh: TDP2 (human) inhibition, absorbance primary screen | O95551 | recombinant TDP2, T5PNP hydrolysis, p-nitrophenol absorbance 415 nm | inhibition, % at 12.8 µM | 370,000 tested, 0.34% active | AID 720702;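 active = inhibition above the mean of all tested compounds plus 3 SD, set per campaign, cut at about 25% in these data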;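 note: 0% = DMSO with enzyme and 100% = buffer with substrate but no TDP2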
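Material: recombinant human TDP2; quantity: TDP2 enzyme at 120 nM final; medium: Tris-HCl pH 7.5 with MgCl2; compound: single concentration, 12.8 µM nominal, with 1% DMSO; incubation: 2 h enzyme incubation at 37 °C; signal: epi absorbance; measure: percent inhibition; benchmarks: high control without enzyme, low control DMSO plus TDP2; repeats: singlicate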
HTRA1 inh: inhibitors of human serine peptidase HTRA1; Q92743; recombinant HTRA1, FP-rhodamine activity-based probe, fluorescence polarization; inhibition, % at 5.96 µM; 340,000 tested, 0.5% active; AID 504803; in the data active = inhibition above about 36%;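 note: 0% = enzyme with DMSO and 100% = wells lacking enzyme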
SIAE inh: blocks human sialic acid acetylesterase. AID 1053197. 370,000 tested, 0.69% active. Q9HAT2. inhibition, % at 9.66 µM. SIAE FP-Rh probe binding, fluorescence polarization;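 active = inhibition above a cutoff: mean of compounds within the control limits plus 3 SD of those, cut at about 17% in these data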;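 note: 0% = plate median of compound wells and 100% = probe without SIAE protein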
LEDGF integ inh: blocks HIV-1 LEDGF/p75-dependent DNA integration. TR-FRET IN-LEDGF/p75 DNA integration, Eu/Cy5. inhibition, % at 3.7 µM. 370,000 tested, 0.64% active. AID 743269;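 active = inhibition above the screen-wide mean plus 3 SD, cut at about 13% in these data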;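 note: signal is the Cy5 over europium emission ratio at 671 and 618 nm; 0% = plate median of compound wells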
TCR CD3 inh: blocks the human TCR-CD3 interaction; 360,000 tested, 0.37% active; TAMRA-labeled TCR probe fluorescence, biochemical; inhibition, % at 9.4 µM; in the data active = inhibition above about 19%;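 note: recombinant mutant TCR 2C K166C tagged with TAMRA read by polarization; 0% = receptor in buffer alone and 100% = receptor with positive control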
SIAE confirm: confirmation of human SIAE inhibitors. shares compounds with SIAE inh. 2,300 tested, 13% active. SIAE FP-Rh activity-based probe, fluorescence polarization. inhibition, % at 9.66 µM;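 active = mean inhibition of the replicates above the hit cutoff set in the primary screen, cut at about 17% in these data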;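 note: 0% = SIAE with DMSO and probe and 100% = probe without SIAE; inhibitors lower polarization as more probe stays unbound to SIAE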
Starred values were filed as active, the others as inactive.

Screening COc1ccc2c(c1)c(C(=O)CN1CCC3(CC1)OCCO3)c(C)n2Cc1ccccc1 returned ABHD4 inh 8, TDP2 inh 2, HTRA1 inh -6, SIAE inh 68*, LEDGF integ inh 0, TCR CD3 inh 4 and SIAE confirm -2.
Screening Cn1c(CN2CCN(C(=O)COc3ccccc3)CC2)nc2cc([N+](=O)[O-])ccc21 returned ABHD4 inh -1, TDP2 inh 14, HTRA1 inh -2, SIAE inh 151*, LEDGF integ inh 1, TCR CD3 inh 2 and SIAE confirm -2.
`COc1ccc2c3c([nH]c2c1)[C@H](C=C(C)C)N1C(=O)[C@@H]2CCCN2C(=O)[C@@H]1C3` gave ABHD4 inh 5, TDP2 inh 2, SIAE inh 2 and LEDGF integ inh 5.
For COc1ccc2nc(-c3ccc(CN4CCC(n5nnc6ccccc65)CC4)cc3)c(-c3ccccc3)nc2c1 the results were ABHD4 inh -12, TDP2 inh -2, SIAE inh -10, LEDGF integ inh -1 and TCR CD3 inh -8.
`c1ccc2c(c1)-c1cccc3cccc-2c13` gave ABHD4 inh -6, TDP2 inh -12, HTRA1 inh -4, SIAE inh -2, LEDGF integ inh inactive and TCR CD3 inh 6.
C[C@@H]1CN([C@@H](C)CO)C(=O)CCCn2cc(nn2)CO[C@H]1CN(C)C(=O)Oc1ccc2ccccc2c1 was read as ABHD4 inh -5, TDP2 inh -4, HTRA1 inh 1, SIAE inh 1, LEDGF integ inh -7 and TCR CD3 inh -6.
For Nc1ccc(S(=O)(=O)N2CC3CC(C2)c2cccc(=O)n2C3)cc1 (centres undefined) the results were ABHD4 inh 3, TDP2 inh 3, HTRA1 inh -2, SIAE inh 17*, LEDGF integ inh 0, TCR CD3 inh 6 and SIAE confirm 5.
`CCOC(=O)[C@@]1(C#N)[C@@H]2C=CC(C(N)=O)=CN2[C@@H](C(N)=O)[C@@H]1c1cccc(Cl)c1` gave ABHD4 inh 10, TDP2 inh 13, HTRA1 inh 2, SIAE inh 21*, LEDGF integ inh 1, TCR CD3 inh 3 and SIAE confirm 0.
For O=[N+]([O-])c1cccc(O)c1 the results were ABHD4 inh -3, TDP2 inh 0, HTRA1 inh 8, SIAE inh -6, LEDGF integ inh -4 and TCR CD3 inh 0.
CC(C)(C)NC(=S)N1CCn2cccc2C1c1cccnc1 (centres undefined) was read as ABHD4 inh 2, TDP2 inh 7, HTRA1 inh 3, SIAE inh 21*, LEDGF integ inh 0, TCR CD3 inh 1 and SIAE confirm 2.
CCC1(CC)C(=N)N(C)C(=O)NC1=O was read as ABHD4 inh 3, TDP2 inh 3, HTRA1 inh 4, SIAE inh -1, LEDGF integ inh 0 and TCR CD3 inh 2.
CCCCN1C(=N)C(CC)(CC)C(=O)NC1=O was read as ABHD4 inh 6, TDP2 inh 9, HTRA1 inh -3, SIAE inh 21*, LEDGF integ inh 1, TCR CD3 inh 1 and SIAE confirm 1.
For COc1ccc(CN2Cc3cc(-c4ccccc4)ccc3-n3nncc3C2)cc1 the results were ABHD4 inh -10, TDP2 inh 1, SIAE inh -3, LEDGF integ inh 12 and TCR CD3 inh -8.
For CCOc1cccc(CNCCc2c(C)[nH]c3ccc(OC(F)(F)F)cc23)c1O the results were ABHD4 inh 15, TDP2 inh -3, HTRA1 inh -18, SIAE inh 9, LEDGF integ inh 1 and TCR CD3 inh 4.
`CCCOP(=O)(OCCC)C(NC(=O)c1cc(OC)c(OC)c(OC)c1)c1ccccc1` (centres undefined) gave ABHD4 inh 3, TDP2 inh 1, HTRA1 inh 0, SIAE inh 17*, LEDGF integ inh -2, TCR CD3 inh 3 and SIAE confirm 1.
`CCOP(=O)(OCC)C(NC(=O)c1ccccc1)C(Cl)(Cl)Cl` (centres undefined) gave ABHD4 inh -3, TDP2 inh 4, HTRA1 inh -2, SIAE inh 3, LEDGF integ inh -2 and TCR CD3 inh 0.
`CCN[C@@H](C)Cc1cccc(C(F)(F)F)c1` gave ABHD4 inh 5, TDP2 inh 5, HTRA1 inh 2, SIAE inh 19*, LEDGF integ inh 1, TCR CD3 inh 4 and SIAE confirm 3.
Screening Cc1cnc[nH]1 returned ABHD4 inh 5, TDP2 inh -6, HTRA1 inh 4, SIAE inh 2, LEDGF integ inh -1 and TCR CD3 inh 8.
For c1cc2c(cc1-c1ccc3c(c1)OCO3)CNCc1cnnn1-2 the results were ABHD4 inh 9, TDP2 inh 4, SIAE inh 1, LEDGF integ inh 3 and TCR CD3 inh 6.
For Cc1cc(N=Nc2ccccc2C)ccc1N the results were ABHD4 inh 4, TDP2 inh -10, HTRA1 inh 12, SIAE inh 32*, LEDGF integ inh 0, TCR CD3 inh -1 and SIAE confirm 1.
Screening C(#CCN1CCCCC1)COCc1ccccc1 returned ABHD4 inh -6, TDP2 inh 4, HTRA1 inh 9, SIAE inh 21*, LEDGF integ inh 1, TCR CD3 inh 7 and SIAE confirm 1.
Screening Cc1ccc(/C=C2\C(=O)NC(=S)N(c3ccc(F)cc3)C2=O)s1 returned ABHD4 inh -8, TDP2 inh 12, HTRA1 inh -20, SIAE inh -33, LEDGF integ inh 3 and TCR CD3 inh -27.
NP(=O)(OCCCCc1ccccc1)Oc1ccccc1Cl (centres undefined) was read as ABHD4 inh -8, TDP2 inh -9, HTRA1 inh 3, SIAE inh 43*, LEDGF integ inh 0, TCR CD3 inh -2 and SIAE confirm 38*.
For NP(=O)(OCC(F)(F)F)Oc1ccc(Cl)cc1 (centres undefined) the results were ABHD4 inh 3, TDP2 inh 0, HTRA1 inh 5, SIAE inh 20*, LEDGF integ inh 1, TCR CD3 inh 2 and SIAE confirm 12.
